Screens deposited in PubChem BioAssay by Broad Institute.
The list is not random: actives were taken first. Their share in the collection is about 2.9%.
SIRT5 inh = sirtuin-5 (human) deacylase inhibition | Purified SirT5, succinyl-peptide AMC, trypsin-coupled fluorescence | inhibition, % at 15 µM | 330,000 compounds, 1.1% hits | AID 652115; in the data active = inhibition above about 15%; inconclusive = no clear call, values can overlap the other calls
Target sequence (Q9NXA8 whole entry, looked up): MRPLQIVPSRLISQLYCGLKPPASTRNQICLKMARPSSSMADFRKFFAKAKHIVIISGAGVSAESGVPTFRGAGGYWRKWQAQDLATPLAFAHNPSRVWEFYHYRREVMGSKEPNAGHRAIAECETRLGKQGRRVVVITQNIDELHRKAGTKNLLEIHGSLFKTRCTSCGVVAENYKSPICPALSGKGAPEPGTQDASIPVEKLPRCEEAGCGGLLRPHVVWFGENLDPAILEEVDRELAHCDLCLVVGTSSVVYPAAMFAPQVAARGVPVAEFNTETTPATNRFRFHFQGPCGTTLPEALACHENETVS
C2C12 statin = protects C2C12 myotubes from simvastatin toxicity; ATP luminescence, 48 h; scaled: DMSO 0, geranylgeraniol control 100; rescue of ATP level, % at 7.49 µM; 330,000 compounds, 0.78% hits; AID 602340;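 active = mean ATP rescue above about 67%, or every replicate alone reaching that limit, limit read from the data, passing the limit was not always enough; inconclusive = no clear call, values can overlap the other calls; inactive = mean under the limit and some replicate under it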;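 also: myotubes were challenged with 10 µM simvastatin during compound exposure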
DENV2 CPE = protects cells from dengue virus 2 cytopathic effect. DENV2-infected cells, cytopathic effect rescue, plate reader. CPE inhibition, % at 9.99 µM. 350,000 compounds, 1.7% hits. AID 651640; in the data active = CPE inhibition above about 20%, passing the limit was not always enough; inconclusive = no clear call, values can overlap the other calls; tested in BHK-21 cells;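 also: 0% = median of neutral control wells and 100% = median of positive control wells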
S100A4 MyoIIA = inhibitors of human S100A4 binding to myosin IIA peptide; P26447; S100A4/TAMRA-MyoIIA peptide fluorescence polarization; inhibition, % at 10.7 µM; 360,000 compounds, 0.14% hits; AID 652163;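 active = mean inhibition of at least 70% across replicates, with every replicate also reaching that level; inconclusive = mean inhibition reaches 70% but some replicates fall short; inactive = mean inhibition below 70%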
Target sequence (P26447 whole entry, looked up): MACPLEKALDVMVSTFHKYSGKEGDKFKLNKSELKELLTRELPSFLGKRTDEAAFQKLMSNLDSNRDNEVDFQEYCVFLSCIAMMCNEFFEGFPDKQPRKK
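Test system: S100A4 monomer protein. Medium: HEPES buffer with Ca2+, pH 7.2. Reagent: fluorescent myosin IIA peptide, 5 nM. Compound dosing: single-point compound testing. Timing: 5 min between mix addition and reading. Benchmarks: DMSO neutral and TFP positive wells.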
PGC1a acetyl inh = modulators of PGC1a acetylation; U2OS PGC1a acetylation, AlphaScreen anti-acetyl-lysine; with virally co-expressed GCN5 acetyltransferase; 350,000 compounds, 0.17% hits; inhibition, % at 15.6 µM;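 active = every replicate shows inhibition of at least 40%; inconclusive = mean inhibition at least 40% but some replicate below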;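 also: 0% = neutral control wells and 100% = positive control wells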
Starred values were filed as active, the others as inactive; ? = inconclusive; . = no result shown; ! = a repeat was not active.

SMILES	SIRT5 inh	C2C12 statin	DENV2 CPE	S100A4 MyoIIA	PGC1a acetyl inh
COCCNC(=O)C[C@@H]1C=C[C@@H](NC(=O)NC2CCCC2)[C@@H](CO)O1	0	-4	16	-9	8
C/C=C/c1ccc(C2[C@@H]3CN(C(=O)Nc4ccccc4OC)C[C@H]2N3)cc1 (some centres undefined)	4	.	?	13	2
CCN1C(=O)/C(=C2/C=Cc3ccccc3N2C)OC1=S	.	118*	.	.	6
Cc1ccc(S(=O)(=O)N2C3CCCCC3O[C@H]2CC(=O)c2cccs2)cc1 (some centres undefined)	-1	.	48*	-2	.
CCC(C)Sc1ccc([C@@H]2[C@@H]3C(=O)N(C)C(=O)[C@@H]3[C@]3(C(=O)OC)CCCCN23)cc1OC (some centres undefined)	.	1	-11	-6	-6
C[C@H](CO)N1C[C@H](C)[C@H](CN(C)Cc2ccc(C(F)(F)F)cc2)Oc2ccc(N(C)C)cc2C1=O	.	-64	40*	3	-6
C[C@H](CO)N1C[C@H](C)[C@H](CN(C)Cc2ccc3c(c2)OCO3)Oc2ccc(NS(=O)(=O)c3cccs3)cc2CC1=O	1	-49	-4	8	-4
C[C@H]1CN([C@@H](C)CO)S(=O)(=O)c2ccc(/C=C/c3ccccc3)cc2O[C@H]1CN(C)C(=O)NC1CCCCC1	26*!	6	3	-3	16
COc1ccccc1C#Cc1cnc2c(c1)C(=O)N([C@H](C)CO)C[C@H](C)[C@@H](CN(C)C(=O)CC1CC1)O2	0	-17	-6	-2	5
C[C@H]1CN([C@@H](C)CO)C(=O)CCCn2cc(nn2)CO[C@@H]1CN(C)Cc1cccnc1	-2	-3	-1	-36	1
CCOc1ccc(S(=O)(=O)NN2Cc3ccccc3C2=N)cc1	18*	.	0	-6	.
CCC(=O)N1CC2(C1)[C@@H](c1ccccc1)[C@H](CO)N2C(=O)c1cccnc1	1	.	72*	-4	1
C[C@@H]1CN([C@H](C)CO)C(=O)c2cc(NC(=O)NC3CCCCC3)ccc2O[C@H]1CN(C)Cc1ccncc1	1	11	7	-3	0
CCS(=O)(=O)N1CC2(C1)[C@@H](c1ccccc1)[C@@H](CO)N2Cc1ccc(F)cc1	6	.	1	0	-2
Cc1cc(C)c(C(=O)N(C)C2CCCN(Cc3ccccc3F)C2)o1 (centres undefined)	0	8	37*	-9	2
C[C@H](CO)N1C[C@H](C)[C@@H](CN(C)Cc2ccc(C(F)(F)F)cc2)Oc2ccc(NC(=O)Cc3cn(C)c4ccccc34)cc2C1=O	3	34	10	10	-5
O=C(C[C@H]1C[C@H]2c3cc(NS(=O)(=O)c4ccc(F)cc4)ccc3O[C@H]2[C@@H](CO)O1)NCCc1ccccc1	1	5	59*	18	-15
Oc1ccc(-c2csc(Nc3ccc4c(c3)OCO4)n2)c(O)c1	.	132*	5	1	5
O=C(CCCN1C(=O)/C(=C\c2ccco2)SC1=S)Nc1ccc(O)cc1C(=O)O	40*	1	3	-23	.
O=C(COC(=O)c1ccc(Br)o1)Nc1ncc([N+](=O)[O-])s1	16*	-3	2	1	8
CCCNC(=O)N1C[C@H](O)COC[C@@H]2O[C@@H](CC(=O)NCCCN3CCOCC3)CC[C@H]21	10	-28	-1	107*!	14
N#Cc1cccc(-c2ccc3c(c2)[C@@H]2[C@@H](CCN2Cc2ccncc2)[C@@H](CO)N3)c1	1	-53	-9	7	-11
Cc1cc(Cl)nc(Cl)c1C(=O)N1CCOCC1	22*	-16	-1	1	6
Cc1cccc(-c2ccc([C@H]3[C@@H](CO)N4CCCCN(C(=O)c5ccncc5)C[C@@H]34)cc2)c1	1	29	51*	-6	-2
O=C(C[C@H]1CC[C@H]2[C@@H](COC[C@@H](O)CN2Cc2cc(F)ccc2F)O1)NCc1ccccc1	-3	10	16	-1	-1
SMILES	SIRT5 inh	C2C12 statin	DENV2 CPE	S100A4 MyoIIA	PGC1a acetyl inh
COc1cccc(-c2cnc3c(c2)C(=O)N([C@H](C)CO)C[C@H](C)[C@H](CN(C)S(=O)(=O)c2ccccc2)O3)c1	.	6	.	.	8
COC(=O)C1=CN(Cc2ccc(OC)c(OC)c2)C=C(C(=O)OC)C1c1ccc(O)cc1	-15	17	?	-3	.
CN(C)CC(=O)N[C@@H]1C=C[C@H](CC(=O)NCCN2CCCCC2)O[C@H]1CO	3	-3	-1	-1	6
O=S(=O)(c1ccc(F)cc1)N1CCCCN2[C@@H](CO)[C@@H](c3ccc(C#CC4CC4)cc3)[C@@H]2C1	.	-5	-34	3	-2
CC(C)c1ccc(NC(=O)CNCC(c2ccccc2)N(C)C)cc1 (centres undefined)	17*	-1	10	1	4
O=C(CCSc1nnc(-c2ccccc2)o1)N1CCOCC1	-1	.	27*	-2	.
CCOC(=O)N1CCC(NC(=O)c2cc(C)c3c(C)nn(-c4ccccc4)c3n2)CC1	.	118*	.	.	-22
COc1ccccc1S(=O)(=O)N(C)C[C@H]1Oc2cc(C#CCC(C)C)ccc2S(=O)(=O)N([C@@H](C)CO)C[C@H]1C	-1	-58	-4	-10	-5
CCCNC(=O)N1C[C@@H]2[C@H](c3ccccc31)[C@@H](CO)N2C(=O)CN1CCOCC1	-5	18	9	8	14
C[C@H]1CN([C@@H](C)CO)S(=O)(=O)c2ccc(-c3cccc(F)c3)cc2O[C@@H]1CN(C)C(=O)Nc1cc(F)ccc1F	19*	-50	-9	0	-3
C[C@H]1CN([C@@H](C)CO)C(=O)c2c(c3ccccc3n2C)-c2ccccc2CO[C@H]1CN(C)Cc1ccc(Oc2ccccc2)cc1	-4	.	9	-5	-15
CC(C)NC(=O)N1CCCCN2[C@@H](CO)[C@H](c3ccc(C#Cc4ccccc4)cc3)[C@@H]2C1	-3	.	-4	31	-10
COc1cc(OC)cc(C(=O)NCc2ccc3c(c2)OCO3)c1	-10	3	29*	3	-9
CC(C)NC(=O)N(C)C[C@@H]1OCCCC[C@H](C)Oc2ccc(NC(=O)c3ccccc3)cc2C(=O)N([C@@H](C)CO)C[C@@H]1C	4	.	-3	-5	0
COc1cccc(NC(=O)N[C@H]2C=C[C@@H](CC(=O)N3CCN(C)CC3)O[C@@H]2CO)c1	-4	-1	13	-3	-1
O=C(Cc1ccccc1)N1CC[C@@H]2[C@@H](CO)Nc3ccc(Br)cc3[C@@H]21	4	11	1	-2	-8
O=C(C[C@H]1C=C[C@@H](NC(=O)c2ccc3c(c2)OCO3)[C@H](CO)O1)NC1Cc2ccccc2C1	-1	-4	-9	6	-2
O=c1/c(=C\c2cc([N+](=O)[O-])cc([N+](=O)[O-])c2O)sc2nc3ccccc3n12	.	11	.	.	.
